Test results taken from ChEMBL document CHEMBL1137121, “Oxamides as novel NR2B selective NMDA receptor antagonists” (Bioorg Med Chem Lett, 2004).
Active and inactive are the calls of the source. No cut-off for these calls is given here.

Legend:
[1] = target: Glutamate NMDA receptor; GRIN1/GRIN2B (Homo sapiens, UniProt Q05586+Q13224); assay: Inhibition of NMDA-evoked increased intracellular [Ca2+] in cells expressing NR1/NR2B receptor; assay type: cell-based
[2] = target: Glutamate [NMDA] receptor; assay: Inhibition of [3H]-Ro-25-6981 binding to NMDA receptor; assay type: protein-complex assay
Mus musculus [3] = assay: In vivo analgesic activity was tested using formalin test in mouse upon p.o. administration; assay type: functional; details: po
Procedure, shortened: (§1)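 Mice were pretreated orally with the compound suspended in 5% Tween-80, then given formalin into the hindpaw. Licking was counted 20–25 min after the formalin injection. Percentage inhibition was calculated for each dose, and the dose giving a half-maximal effect (ED50) was determined.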

Mus musculus [4] = assay: In vivo analgesic activity was tested using formalin test in mouse upon p.o. administration; IA is inactive; assay type: functional, organism-based; procedure, shortened: as §1
Mus musculus [5] = assay: In vivo analgesic activity was tested using formalin test in mouse upon i.p. administration; assay type: functional; details: ip
Procedure, shortened: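 Mice were pretreated intraperitoneally before formalin injection into the hindpaw. Licking behaviour was counted 20–25 min after the formalin injection. Percentage inhibition was calculated per dose, and the ED50 (the dose producing a half-maximal effect) was derived.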

Mus musculus [6] = assay: In vivo analgesic activity was tested using formalin test in mouse upon s.c. administration; assay type: functional; details: sc

Glutamate NMDA receptor; GRIN1/GRIN2B, sequence (Q13224 whole entry, other chains not shown): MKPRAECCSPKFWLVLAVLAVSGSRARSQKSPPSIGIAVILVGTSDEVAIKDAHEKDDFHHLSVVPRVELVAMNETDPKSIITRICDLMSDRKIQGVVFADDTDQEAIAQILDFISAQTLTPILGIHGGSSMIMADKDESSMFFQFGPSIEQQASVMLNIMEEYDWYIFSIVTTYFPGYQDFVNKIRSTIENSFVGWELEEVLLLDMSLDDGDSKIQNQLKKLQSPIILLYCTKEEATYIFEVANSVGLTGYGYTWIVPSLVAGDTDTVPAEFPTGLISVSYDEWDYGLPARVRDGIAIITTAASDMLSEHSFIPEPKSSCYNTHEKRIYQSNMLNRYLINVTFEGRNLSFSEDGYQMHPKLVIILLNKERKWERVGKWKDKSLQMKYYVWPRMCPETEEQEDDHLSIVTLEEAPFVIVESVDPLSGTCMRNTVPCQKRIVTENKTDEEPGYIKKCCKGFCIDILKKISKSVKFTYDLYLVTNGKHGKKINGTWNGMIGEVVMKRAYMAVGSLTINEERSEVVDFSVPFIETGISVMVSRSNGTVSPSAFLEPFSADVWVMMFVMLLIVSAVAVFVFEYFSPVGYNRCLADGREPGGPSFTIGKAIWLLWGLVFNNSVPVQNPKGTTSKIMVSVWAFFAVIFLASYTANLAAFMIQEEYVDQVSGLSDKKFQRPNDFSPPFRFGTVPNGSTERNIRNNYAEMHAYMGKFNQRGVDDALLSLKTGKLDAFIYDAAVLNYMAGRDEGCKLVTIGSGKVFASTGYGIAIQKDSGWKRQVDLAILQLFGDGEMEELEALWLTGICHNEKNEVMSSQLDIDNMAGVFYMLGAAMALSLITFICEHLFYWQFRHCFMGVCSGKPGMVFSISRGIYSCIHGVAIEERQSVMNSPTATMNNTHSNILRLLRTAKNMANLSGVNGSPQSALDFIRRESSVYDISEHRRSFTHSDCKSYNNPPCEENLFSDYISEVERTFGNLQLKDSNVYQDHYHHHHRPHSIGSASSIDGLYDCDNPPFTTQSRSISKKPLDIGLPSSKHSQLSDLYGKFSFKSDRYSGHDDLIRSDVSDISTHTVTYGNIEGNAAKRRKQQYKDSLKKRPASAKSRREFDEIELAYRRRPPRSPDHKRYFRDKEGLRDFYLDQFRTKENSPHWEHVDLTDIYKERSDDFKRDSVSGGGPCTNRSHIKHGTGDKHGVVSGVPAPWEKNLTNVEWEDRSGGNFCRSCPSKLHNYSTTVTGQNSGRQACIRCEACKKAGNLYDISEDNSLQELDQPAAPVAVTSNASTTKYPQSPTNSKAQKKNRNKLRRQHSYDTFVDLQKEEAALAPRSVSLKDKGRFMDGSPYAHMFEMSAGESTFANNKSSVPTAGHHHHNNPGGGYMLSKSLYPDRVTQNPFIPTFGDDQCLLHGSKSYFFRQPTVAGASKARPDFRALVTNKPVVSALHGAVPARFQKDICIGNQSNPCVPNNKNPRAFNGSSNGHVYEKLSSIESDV

Cc1ccc(OC2CCN(C(=O)C(=O)Nc3ccc4[nH]c(=O)sc4c3)CC2)cc1
IC50 [1]: 8 nM | IC50 [2]: 17 nM | ED50 (Mus musculus [3]): 0.2 mg/kg

O=C(c1cc2cc(O)ccc2[nH]1)N1CCC(Cc2ccccc2)CC1
IC50 [1]: 42 nM | ED50 (Mus musculus [3]): 1.4 mg/kg

O=C(Nc1ccc2[nH]c(=O)oc2c1)C(=O)N1CCC(Cc2ccccc2)CC1
IC50 [1]: 3 nM | IC50 [2]: 8 nM | ED50 (Mus musculus [3]): 0.9 mg/kg

O=C(Nc1ccc2[nH]c(=O)sc2c1)C(=O)N1CCC(Cc2ccccc2)CC1
IC50 [1]: 9 nM | IC50 [2]: 17 nM | ED50 (Mus musculus [3]): 0.4 mg/kg

O=c1[nH]c2ccc([S+]([O-])CCN3CCC(Cc4ccc(F)cc4)CC3)cc2o1 (configuration not stated) [BESONPRODIL]
ED50 (Mus musculus [3]): 2.4 mg/kg

O=C(Nc1ccc2[nH]c(=O)[nH]c2c1)C(=O)N1CCC(Oc2ccc(Cl)cc2)CC1
IC50 [1]: 8 nM | IC50 [2]: 26 nM | ED50 (Mus musculus [3]): > 20 mg/kg

Cc1ccc(CC2(O)CCN(CCOc3ccc(O)cc3)CC2)cc1
ED50 (Mus musculus [4]): inactive | IC50 [1]: 5 nM | ED50 (Mus musculus [5]): 5.9 mg/kg

O=C(CCN1CCC(Cc2ccc(F)cc2)CC1)c1ccc2nc(O)oc2c1
IC50 [1]: 48 nM | IC50 [2]: 8 nM | ED50 (Mus musculus [3]): 3.7 mg/kg

C[C@@H](CN1CCC(Cc2ccccc2)CC1)[C@@H](O)c1ccc(O)cc1
ED50 (Mus musculus [4]): inactive | ED50 (Mus musculus [5]): 5.1 mg/kg

O=C(Nc1ccc2[nH]c(=O)oc2c1)C(=O)N1CCC(Cc2ccc(F)cc2)CC1 [RADIPRODIL]
IC50 [1]: 4 nM | IC50 [2]: 6 nM | ED50 (Mus musculus [3]): 7.7 mg/kg

Cc1ccc(OC2CCN(C(=O)C(=O)Nc3ccc4nc(S)[nH]c4c3)CC2)cc1
IC50 [1]: 10 nM | IC50 [2]: 131 nM | ED50 (Mus musculus [3]): > 20 mg/kg

Cc1ccc(CC2CCN(C(=O)C(=O)Nc3ccc4c(c3)OCC(=O)N4)CC2)cc1
IC50 [1]: 18 nM | IC50 [2]: 17 nM | ED50 (Mus musculus [3]): 10 mg/kg

C[C@@H]([C@@H](O)c1ccc(O)cc1)N1CCC(O)(c2ccccc2)CC1 [TRAXOPRODIL]
ED50 (Mus musculus [3]): > 20 mg/kg | ED50 (Mus musculus [6]): > 20 mg/kg

Cc1ccc(CC2CCN(C(=O)C(=O)Nc3ccc4c(c3)CC(=O)N4)CC2)cc1
IC50 [1]: 15 nM | IC50 [2]: 54 nM | ED50 (Mus musculus [3]): 0.5 mg/kg

O=C(Nc1ccc2[nH]c(=O)[nH]c2c1)C(=O)N1CCC(Cc2ccc(F)cc2)CC1
IC50 [1]: 2 nM | IC50 [2]: 5 nM | ED50 (Mus musculus [3]): > 20 mg/kg

O=C(Nc1ccc2[nH]c(=O)oc2c1)C(=O)N1CCC(Oc2ccc(Cl)cc2)CC1
IC50 [1]: 7 nM | IC50 [2]: 40 nM | ED50 (Mus musculus [3]): 4.4 mg/kg

O=C(Nc1ccc2[nH]c(=O)[nH]c2c1)C(=O)N1CCC(Cc2ccccc2)CC1
IC50 [1]: 6 nM | IC50 [2]: 4 nM | ED50 (Mus musculus [3]): 14 mg/kg

O=C1Nc2ccc(NC(=O)C(=O)N3CCC(Cc4ccccc4)CC3)cc2CO1
IC50 [1]: 29 nM | IC50 [2]: 139 nM | ED50 (Mus musculus [3]): < 0.1 mg/kg

O=C(Nc1ccc(O)cc1)C(=O)N1CCC(Cc2ccccc2)CC1
IC50 [1]: 31 nM | IC50 [2]: 16 nM | ED50 (Mus musculus [3]): 9.4 mg/kg
